Results pooled from the literature.
Target: Activin receptor type-2A (ACVR2A, Homo sapiens, UniProt P27037)

Structure (SMILES)	test	setting	remaining binding [%]
CN(C)c1nccc(-c2cnn3ncccc23)n1	binding	1 µM	90
CNC(=O)[C@@H]1CC[C@@H](n2c(-c3ccc4cnccc4c3)nc3ccc(C(=O)NCc4cccc(C(N)=O)c4)cc32)C1	binding, competition with immobilised ligand	1 µM	100
CCOC(=O)c1cc2cc(-c3cc(C(=O)NCc4ccc(C(=O)O)cc4)nn3C)ccc2[nH]1	cell-free assay, competition with immobilised ligand	0.1 µM	59
O=C(c1ccc(Nc2nccc(-c3cc4ccccc4s3)n2)cc1)N1CCC(N2CCCC2)CC1	binding, competition with immobilised ligand	1 µM	90
COc1ccnn2ncc(-c3ccnc(N(C)C)n3)c12	binding	1 µM	100
C=CC(=O)N1CCC(C(=O)NCC(=O)N2CCN(c3nc(-c4cnc(N)nc4C(F)F)nc(N4CCOCC4)n3)CC2)CC1	binding, competition with immobilised ligand	1 µM	86
CN([C@@H]1CCc2c(CC(=O)O)c3ccccc3n2C1)S(=O)(=O)c1ccc(F)cc1	cell-free assay, competition with immobilised ligand	1 µM	100
c1cnn2ncc(-c3ccnc(N4CCC45COC5)n3)c2c1	binding	1 µM	99
O=C1NC(c2ccccn2)Sc2ccccc21 (stereo not shown)	cell-free assay, competition with immobilised ligand	1 µM	100
C[C@H]1CCN(c2nccc(-c3cnn4ncccc34)n2)C1	binding	1 µM	96
COc1ccc2c(O[C@@H]3C[C@H]4C(=O)N[C@]5(C(=O)O)CC5/C=C\CCCCC[C@H](NC(=O)OC5CCCC5)C(=O)N4C3)cc(-c3csc(NC(=O)C(C)C)n3)nc2c1C (stereo partly shown)	cell-free assay, competition with immobilised ligand	1 µM	72
CN(CCCC(F)(F)F)c1nccc(-c2cnn3ncccc23)n1	binding	1 µM	100
O=C(NCCCN1CCOCC1)c1ccc(Nc2ncc(Cl)c(-c3ccc(Cl)s3)n2)cc1	binding, competition with immobilised ligand	1 µM	90
Nc1ncc2c(n1)-c1c([nH]c3ccc(C#CC4CC4)cc13)CCCC2	binding, competition with immobilised ligand	1 µM	91
F[C@@H]1CCN(c2nccc(-c3cnn4ncccc34)n2)C1	binding	1 µM	100
CCN1CCN(Cc2ccc(C(=O)Nc3ccc(C)c(Oc4ccc5c(c4)CC(=O)N5)c3)cc2C(F)(F)F)CC1	binding, competition with immobilised ligand	1 µM	100
C[C@H](c1ccnc(Nc2nc3ccc(-c4cc(N(C)C)ncn4)cc3[nH]2)c1)N1CCN(C(=O)CC(F)(F)F)CC1	cell-free assay, competition with immobilised ligand	0.1 µM	100
O=C(c1ccc(Nc2ncc(Cl)c(-c3cc4ccccc4s3)n2)cc1)N1CCC(N2CCCC2)CC1	binding, competition with immobilised ligand	1 µM	64
CC1=C(C#N)C(c2ccc3c(c2)c(NC(=O)c2ccccc2C)nn3C)C(C#N)=C(C)N1	cell-free assay, competition with immobilised ligand	1 µM	97
N[C@@H]1CCN(c2nccc(-c3cnn4ncccc34)n2)C1	binding	1 µM	100
CC(=O)Nc1c(C(C)=O)c(=O)n(C)c2nc(-c3ccc(Cl)cc3Cl)c(-c3ccc(Cl)cc3)cc12	cell-free assay, competition with immobilised ligand	1 µM	100
O=C(NCC1CCOCC1)c1n[nH]cc1NC(=O)c1c(F)cccc1F	binding, competition with immobilised ligand	1 µM	85
